According to ChEMBL document CHEMBL4041489, “Meroterpenoids and Chalcone-Lignoids from the Roots of Mimosa diplotricha” (J Nat Prod, 2016):

System: HepG2
Test: Antiproliferative activity against human HepG2 cells measured after 72 hrs by SRB assay
Type: functional
Conditions: HepG2, 72 h
In short: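 HepG2 cells from BCRC grown in RPMI 1640 with 10% FBS, nonessential amino acids, penicillin/streptomycin at 37 °C, 5% CO2. Cells were seeded in 10% FBS medium, and a T0 plate was TCA-fixed at 24 h. Compound or DMSO was added for 72 h, then cells were fixed with 10% TCA and stained with 0.4% SRB. Absorbance read at 515 nm; % growth vs T0 and control gave GI50.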

`COC1=CC(=O)[C@@]2(c3cc(=O)c4ccc(OC)cc4o3)[C@H](C[C@]3(C)[C@@H](C(=O)O)CC=C4[C@H]3CCCC4(C)C)C(C)=CC[C@H]2C1=O` and `COC1=CC(=O)[C@@]2(c3cc(=O)c4ccc(O)cc4o3)[C@H](CC=C(C)[C@@H]2C[C@]2(C)[C@@H](C(=O)O)CC=C3[C@H]2CCCC3(C)C)C1=O` cannot be ordered by GI50: greater than 10 µM for the first, greater than 10 µM for the second.

First: COC1=CC(=O)[C@@]2(c3cc(=O)c4c(O)cc(OC)cc4o3)[C@H](C[C@]3(C)[C@@H](C(=O)O)CC=C4[C@H]3CCCC4(C)C)C(C)=CC[C@H]2C1=O
Second: COC1=CC(=O)[C@@]2(c3cc(=O)c4c(O)cc(O)cc4o3)[C@H](CC=C(C)[C@@H]2C[C@]2(C)[C@@H](C(=O)O)CC=C3[C@H]2CCCC3(C)C)C1=O
The GI50 of the first is lower: 8.6 µM for the first, greater than 10 µM for the second.

`COC1=CC(=O)[C@@]2(c3cc(=O)c4c(O)cc(O)cc4o3)[C@H](C[C@]3(C)[C@@H](C(=O)O)CC=C4[C@H]3CCCC4(C)C)C(C)=CC[C@H]2C1=O` and `COC1=CC(=O)[C@@]2(c3cc(=O)c4ccc(O)cc4o3)[C@H](C[C@]3(C)[C@@H](C(=O)O)CC=C4[C@H]3CCCC4(C)C)C(C)=CC[C@H]2C1=O` cannot be ordered by GI50: greater than 10 µM for the first, greater than 10 µM for the second.

Biological target: not listed separately
Test: Inhibition of rat protein farnesyltransferase pretreated for 15 mins followed by dansyl-Gly-Cys-Val-Leu-Ser-OH substrate addition in presence of farnesyl pyrophosphate measured after 30 mins by fluorescence assay
Conditions: not given

Compared with `COC1=CC(=O)[C@@]2(c3cc(=O)c4ccc(OC)cc4o3)[C@H](C[C@]3(C)[C@@H](C(=O)O)CC=C4[C@H]3CCCC4(C)C)C(C)=CC[C@H]2C1=O`, `COC1=CC(=O)[C@@]2(c3cc(=O)c4ccc(O)cc4o3)[C@H](CC=C(C)[C@@H]2C[C@]2(C)[C@@H](C(=O)O)CC=C3[C@H]2CCCC3(C)C)C1=O` is 3.7-fold higher in IC50: 7.5 µM for the first, 27.9 µM for the second.

`COC1=CC(=O)[C@@]2(c3cc(=O)c4c(O)cc(OC)cc4o3)[C@H](C[C@]3(C)[C@@H](C(=O)O)CC=C4[C@H]3CCCC4(C)C)C(C)=CC[C@H]2C1=O` and `COC1=CC(=O)[C@@]2(c3cc(=O)c4c(O)cc(O)cc4o3)[C@H](CC=C(C)[C@@H]2C[C@]2(C)[C@@H](C(=O)O)CC=C3[C@H]2CCCC3(C)C)C1=O` are within 1.5-fold of each other in IC50: 5 µM for the first, 5.1 µM for the second.

First: COC1=CC(=O)[C@@]2(c3cc(=O)c4c(O)cc(O)cc4o3)[C@H](C[C@]3(C)[C@@H](C(=O)O)CC=C4[C@H]3CCCC4(C)C)C(C)=CC[C@H]2C1=O
Second: COC1=CC(=O)[C@@]2(c3cc(=O)c4ccc(O)cc4o3)[C@H](C[C@]3(C)[C@@H](C(=O)O)CC=C4[C@H]3CCCC4(C)C)C(C)=CC[C@H]2C1=O
The IC50 of the first is 5.5-fold lower: 8.5 µM for the first, 47 µM for the second. The first is the more potent here.

In the case of `CSCC[C@H](NC(=O)c1ccc(NC(=O)[C@@H](N)CS)cc1)C(=O)O`, the IC50 is reported as 0.1 µM.

Biological target: not listed separately
Test: Inhibition of porcine brain protein farnesyltransferase using p21 ras protein as substrate in presence of [3H]FPP after 1 hr by liquid scintillation counting method
Set-up: species or system Sus scrofa
Conditions: not given

With `CSCC[C@H](NC(=O)c1ccc(NC(=O)[C@@H](N)CS)cc1)C(=O)O` the IC50 was 0.05 to 0.075 µM.
